Reference: ChEMBL document CHEMBL1129565, “Selective inhibitors of monoamine oxidase. 3. Structure-activity relationship of tricyclics bearing imidazoline, oxadiazole, or tetrazole groups” (J Med Chem, 1996)

Key:
[1] = target: T1, Amine oxidase [flavin-containing] B (Rattus norvegicus, UniProt P19643); experiment: Inhibitory activity against rat brain mitochondrial Monoamine oxidase B at 1 uM
T1 sequence (P19643 whole entry): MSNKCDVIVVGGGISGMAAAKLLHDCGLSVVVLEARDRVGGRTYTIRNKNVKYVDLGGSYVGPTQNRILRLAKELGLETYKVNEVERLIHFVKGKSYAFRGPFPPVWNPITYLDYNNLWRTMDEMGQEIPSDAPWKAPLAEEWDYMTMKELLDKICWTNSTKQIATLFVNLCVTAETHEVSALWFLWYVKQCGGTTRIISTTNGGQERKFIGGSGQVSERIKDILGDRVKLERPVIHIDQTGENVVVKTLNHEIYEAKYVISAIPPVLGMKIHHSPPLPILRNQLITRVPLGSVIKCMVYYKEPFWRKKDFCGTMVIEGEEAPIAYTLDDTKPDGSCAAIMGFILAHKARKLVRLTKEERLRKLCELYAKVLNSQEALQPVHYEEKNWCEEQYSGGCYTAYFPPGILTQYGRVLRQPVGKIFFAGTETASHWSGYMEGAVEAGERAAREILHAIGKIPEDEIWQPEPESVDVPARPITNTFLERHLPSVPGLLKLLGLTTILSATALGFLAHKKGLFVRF
Procedure, shortened: (§1)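 Rat brain mitochondrial MAO extract preincubated with inhibitor 15 min at 37 °C in 50 mM potassium phosphate pH 7.4. [14C]phenethylamine added at 10 μM final, then 20 min incubation. Pargyline 2 mM blanks. Stopped with HCl, products extracted into ethyl acetate/toluene and counted radiometrically. Triplicates; IC50 from mean % inhibition vs log concentration.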

[2] = target: T2, Amine oxidase [flavin-containing] A (Rattus norvegicus, UniProt P21396); experiment: Inhibitory concentration against rat brain mitochondrial Monoamine oxidase A at 1 uM
T2 sequence (P21396 whole entry): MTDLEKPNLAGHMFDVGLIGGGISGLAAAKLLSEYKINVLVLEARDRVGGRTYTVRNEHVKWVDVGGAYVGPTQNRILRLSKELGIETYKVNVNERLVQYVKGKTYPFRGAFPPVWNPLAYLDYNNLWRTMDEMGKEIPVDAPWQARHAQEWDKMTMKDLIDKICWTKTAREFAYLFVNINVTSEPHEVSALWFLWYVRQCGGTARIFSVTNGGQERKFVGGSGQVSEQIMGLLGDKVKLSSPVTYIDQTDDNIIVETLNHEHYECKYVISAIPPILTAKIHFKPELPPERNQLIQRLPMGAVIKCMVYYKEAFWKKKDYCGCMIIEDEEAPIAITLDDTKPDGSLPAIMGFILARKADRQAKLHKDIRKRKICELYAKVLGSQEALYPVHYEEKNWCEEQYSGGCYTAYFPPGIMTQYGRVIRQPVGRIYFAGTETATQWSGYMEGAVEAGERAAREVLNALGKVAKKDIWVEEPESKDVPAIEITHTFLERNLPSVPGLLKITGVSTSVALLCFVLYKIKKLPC
Procedure, shortened: as §1, with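 “[3H]serotonin” for “[14C]phenethylamine”, “0.2” for “10”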

[3] = target: T2, Amine oxidase [flavin-containing] A; experiment: Inhibitory concentration against rat brain mitochondrial monoamine oxidase A
Procedure, shortened: as §1, with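 “[3H]serotonin” for “[14C]phenethylamine”, “0.2” for “10”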

[4] = target: T2, Amine oxidase [flavin-containing] A; experiment: Inhibition of the enzyme Monoamine oxidase A which was not completely reverserved after 24 hr of dialysis
Procedure, shortened: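 Reversibility: MAO extract preincubated with or without inhibitor 15 min at 37 °C, in duplicate, then dialysed 24 h at 4 °C with shaking against 0.1 M potassium phosphate pH 7.4, 5% sucrose, 1 mM dithiothreitol, buffer changed ca. 3 and 19 h. Undialysed portions held at 4 °C; both assayed together for MAO activity.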

[5] = target: T1, Amine oxidase [flavin-containing] B; experiment: Inhibitory activity against rat brain mitochondrial Monoamine oxidase B at < 1 uM; procedure, shortened: as §1
[6] = target: T2, Amine oxidase [flavin-containing] A; experiment: Inhibitory concentration against rat brain mitochondrial Monoamine oxidase A at <1 uM
Procedure, shortened: as §1, with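 “[3H]serotonin” for “[14C]phenethylamine”, “0.2” for “10”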

[7] = target: T2, Amine oxidase [flavin-containing] A; experiment: Inhibitory concentration against rat brain mitochondrial Monoamine oxidase A at 10 uM
Procedure, shortened: as §1, with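 “[3H]serotonin” for “[14C]phenethylamine”, “0.2” for “10”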

[8] = target: T1, Amine oxidase [flavin-containing] B; experiment: Inhibitory activity against rat brain mitochondrial Monoamine oxidase B at 10 uM; procedure, shortened: as §1
[9] = target: T1, Amine oxidase [flavin-containing] B; experiment: Inhibitory activity against rat brain mitochondrial Monoamine oxidase B; procedure, shortened: as §1
[10] = target: T1, Amine oxidase [flavin-containing] B; experiment: Inhibitory activity against rat brain mitochondrial Monoamine oxidase B at 0.1 uM; procedure, shortened: as §1
[11] = target: T2, Amine oxidase [flavin-containing] A; experiment: Inhibitory concentration against rat brain mitochondrial Monoamine oxidase A at 0.1 uM
Procedure, shortened: as §1, with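 “[3H]serotonin” for “[14C]phenethylamine”, “0.2” for “10”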

[12] = target: T1, Amine oxidase [flavin-containing] B; experiment: Inhibitory activity against rat brain mitochondrial Monoamine oxidase B;NS=not significant at 0.1 uM; procedure, shortened: as §1
[13] = target: T2, Amine oxidase [flavin-containing] A; experiment: Inhibition of the enzyme Monoamine oxidase A which was not completely reverserved after 24 hr of dialysis after po administration to rat (brain); format: organism-based; conditions: in vivo
[14] = target: T2, Amine oxidase [flavin-containing] A; experiment: Inhibition of the enzyme MAO A which was not completely reverserved after 24 hr of dialysis after po administration to rat (brain); format: organism-based; conditions: in vivo
[15] = target: T1, Amine oxidase [flavin-containing] B; experiment: Inhibitory activity against rat brain mitochondrial Monoamine oxidase B at 0.3 uM; procedure, shortened: as §1
[16] = target: T2, Amine oxidase [flavin-containing] A; experiment: Ex vivo value for inhibition of MAO A of rats sacrificed 2 hr after po administration; format: organism-based
Procedure, shortened: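 Rats dosed orally, killed 2 h later; brain MAO A inhibition then measured ex vivo.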

| Compound | inhibition at 1 µM [1] [%] | IC50 [3] [nM] | Reversible [4] [%] | further results |
| --- | --- | --- | --- | --- |
| O=S1(=O)c2ccccc2Nc2cc(C3=NCCN3)ccc21 | 12 |  |  | inhibition at 1 µM [2]: 23% |
| CNc1ccc2c(c1)C(=O)c1ccc(C3=NCCN3)cc1S2(=O)=O |  | 23 | 8 |  |
| CCOc1ccc2c(c1)C(=O)c1ccc(C3=NCCN3)cc1S2(=O)=O | 12 | 7 | 4 |  |
| CCOc1ccc2oc3cc(-c4nnn(CC)n4)ccc3c(=O)c2c1 |  |  |  | Inhibition [5]: 32%; Inhibition [6]: 6% |
| CC1CN=C(c2ccc3c(c2)S(=O)(=O)c2ccccc2C3=O)N1 (stereo unspecified) |  |  |  | inhibition at 10 µM [7]: 36%; inhibition at 10 µM [8]: 49% |
| COc1ccc2c(c1)C(=O)c1ccc(-c3nnc(C)o3)cc1S2(=O)=O |  | 1 | 14 | IC50 [9]: 100 nM |
| Cc1nc(-c2ccc3c(c2)Sc2ccccc2O3)no1 | 14 | 200 |  |  |
| CCCOc1ccc2c(c1)C(=O)c1ccc(C3=NCCN3C(C)=O)cc1S2(=O)=O |  |  |  | inhibition at 0.1 µM [10]: 20%; inhibition at 0.1 µM [11]: 16% |
| COc1nnc(-c2ccc3c(c2)S(=O)(=O)c2ccccc2C3=O)o1 | 14 | 80 |  |  |
| Cc1ccc2c(c1)C(=O)c1ccc(C3=NCCN3)cc1S2(=O)=O |  | 20 | 26 | inhibition at 10 µM [8]: 0% |
| c1ccc(Cn2c3ccccc3c3cc(C4=NCCN4)ccc32)cc1 |  |  |  | inhibition at 10 µM [7]: 20%; inhibition at 10 µM [8]: 61% |
| O=S1(=O)c2ccccc2Oc2ccc(C3=NCCN3)cc21 |  | 40 | 16 | Inhibition [5]: 59% |
| c1ccc2c(c1)Cc1cc(C3=NCCN3)ccc1-2 | 11 |  |  | inhibition at 1 µM [2]: 59% |
| Cc1nc(-c2ccc3c(c2)S(=O)(=O)c2ccccc2O3)no1 | 17 |  |  | inhibition at 1 µM [2]: 98% |
| CC(C)c1ccc2c(c1)C(=O)c1ccc(-c3nnn(C)n3)cc1S2(=O)=O |  | 5 | 0 | inhibition at 0.1 µM [10]: -30% |
| CC(C)c1ccc2c(c1)C(=O)c1ccc(C3=NCCN3)cc1S2(=O)=O |  | 50 | 40 | inhibition at 0.1 µM [10]: 0% |
| O=C1c2ccccc2S(=O)(=O)c2cc(C3=NCCN3)ccc21 |  | 300 |  | Reversible [14]: 100%; inhibition at 0.3 µM [15]: 3%; Ki [16]: 80 nM |
| O=C1c2ccccc2S(=O)(=O)c2c1cccc2C1=NCCN1 | -6 |  |  | inhibition at 1 µM [2]: -5% |
| CCc1nnc(-c2ccc3c(c2)S(=O)(=O)c2ccccc2C3=O)o1 | 23 | 500 |  |  |
| O=C1c2ccccc2S(=O)(=O)c2cc(-c3nn[nH]n3)ccc21 [DOXANTRAZOLE] |  |  |  | inhibition at 10 µM [7]: 9%; inhibition at 10 µM [8]: 1% |

Further lines, with some results ahead:

| inhibition at 1 µM [1] [%] | IC50 [3] [nM] | Reversible [4] [%] | Compound | further results |
| --- | --- | --- | --- | --- |
| 4 | 10 |  | O=C1c2cc(N3CCOCC3)ccc2S(=O)(=O)c2cc(C3=NCCN3)ccc21 |  |
| 3 |  |  | O=C1c2cc(C3=NCCN3)ccc2S(=O)(=O)c2cc(C3=NCCN3)ccc21 | inhibition at 1 µM [2]: 46% |
| 10 | 10 | 100 | Cn1nnc(-c2ccc3c(c2)S(=O)(=O)c2ccccc2C3=O)n1 |  |
|  | 40 |  | CCN(C)c1ccc2c(c1)C(=O)c1ccc(C3=NCCN3)cc1S2(=O)=O | IC50 [12]: Not Active; Reversible [13]: 20% |
|  | 2000 |  | CCn1nnc(-c2ccc3c(=O)c4cc(O)ccc4oc3c2)n1 | IC50 [9]: 100 nM |
| 12 | 9 | 5 | C=CCNc1ccc2c(c1)C(=O)c1ccc(C3=NCCN3)cc1S2(=O)=O |  |
| 12 | 200 | 62 | O=C1c2cc(F)ccc2S(=O)(=O)c2cc(C3=NCCN3)ccc21 |  |
